Measurements: paper PMC4191586 (Journal of Medicinal Chemistry, 2014)
Entries after “also recorded” stand apart in the source; their conditions may differ. Where two headings read alike, the source gives them in different places.

Assays:
[1] = tested on: RT16 CHO cells (express human FRα); details: read-out: IC50 FRα RT16; without folic acid; mean (SEM); cited from earlier work
[2] = tested on: FRα- and PCFT-expressing tumor cells; details: up; cited from earlier work
[3] = tested on: PC43-10 CHO cells (express human RFC); details: mean (SEM), previously published, cited from earlier work
[4] = tested on: PC43-10 CHO cells (express human RFC); assay: Growth inhibition assay, RFC-expressing PC43-10 CHO cells; type: cell-based, Chinese hamster; details: PC43-10, 96 h, read-out: IC50 RFC PC43-10
[5] = tested on: KB human nasopharyngeal carcinoma cells (express RFC, FRα, PCFT); assay: Growth inhibition assay, KB human tumor cells; type: cell-based; details: for IC50: Homo sapiens, read-out: IC50 RFC/FRα/PCFT KB
[6] = tested on: D4 CHO cells (express human FRβ); assay: Growth inhibition assay, FRβ-expressing D4 CHO cells; type: cell-based, Chinese hamster; details: for IC50 FRβ D4: without folic acid, mean (SEM); for IC50: CHO, read-out: IC50 FRβ D4
Outline: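 D4 cells were seeded at ~2500–5000 per well in folate-free RPMI with 10% dialyzed FBS, 2 nM leucovorin and 2 mM L-glutamine. They were exposed to a range of drug concentrations for up to 96 h, with or without 200 nM folic acid in parallel. Viability was read by CellTiter-Blue fluorescence.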

FRα = FRα (Homo sapiens, UniProt P15328); assay: Competitive [3H]folic acid binding assay, FRα in RT16 cells; details: 50 nM [3H]folic acid, folic acid = 1
FRα, sequence (P15328 25-257): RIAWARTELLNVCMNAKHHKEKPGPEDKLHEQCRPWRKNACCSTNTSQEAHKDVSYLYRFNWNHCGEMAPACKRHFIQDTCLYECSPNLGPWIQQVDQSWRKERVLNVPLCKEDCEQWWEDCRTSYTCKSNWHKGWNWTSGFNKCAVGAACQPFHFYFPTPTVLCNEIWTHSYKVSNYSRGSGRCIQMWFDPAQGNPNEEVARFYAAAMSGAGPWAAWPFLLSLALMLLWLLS
Outline: (§1)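 Cells plated 48 h ahead (~5 × 10^6) were acid-stripped of bound folate (pH 3.5 acetate/NaCl) and washed in ice-cold HEPES saline, pH 7.4. They were then incubated 15 min at 0 °C with 50 nM [3H]folic acid (0.5 Ci/mmol) across a range of unlabeled ligand concentrations. After NaOH lysis, bound label was read as pmol/mg protein.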

[7] = tested on: R2/PCFT4 CHO cells (express human PCFT); assay: Growth inhibition assay, PCFT-expressing R2/PCFT4 CHO cells; type: cell-based, Chinese hamster; details: R2/PCFT4, pH 7.2, read-out: IC50 PCFT R2/PCFT4
FRβ = FRβ (Homo sapiens, UniProt P14207); assay: Competitive [3H]folic acid binding assay, FRβ in D4 cells; details: 50 nM [3H]folic acid, folic acid = 1
FRβ, sequence (P14207 17-255): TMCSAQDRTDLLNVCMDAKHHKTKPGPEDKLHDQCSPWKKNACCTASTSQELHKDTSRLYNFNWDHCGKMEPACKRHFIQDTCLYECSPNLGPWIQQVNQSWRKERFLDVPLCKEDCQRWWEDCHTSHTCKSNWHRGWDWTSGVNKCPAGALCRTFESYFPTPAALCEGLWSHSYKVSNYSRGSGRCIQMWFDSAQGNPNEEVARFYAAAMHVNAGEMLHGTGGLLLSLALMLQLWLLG
Outline: as §1

KB cells = assay: Nucleoside/AICA protection of growth inhibition in KB cells; type: cell-based, human
Outline: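 KB human nasopharyngeal carcinoma cells were grown in complete folate-free RPMI 1640 with 2 nM LCV, with a range of test compound concentrations. Runs had no additions or included 200 nM folic acid, adenosine (60 μM), thymidine (10 μM) or AICA (320 μM). Cell density was read by CellTiter Blue fluorescence and normalized to no-drug cells; experiments were performed in triplicate.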

GARFTase = biological target: T1, GARFTase (Homo sapiens, UniProt P22102); assay: In situ GARFTase activity assay in KB cells; type: cell-based; details: ratio of in situ GARFTase IC50s vs compound 7
T1 sequence (P22102 1-1010): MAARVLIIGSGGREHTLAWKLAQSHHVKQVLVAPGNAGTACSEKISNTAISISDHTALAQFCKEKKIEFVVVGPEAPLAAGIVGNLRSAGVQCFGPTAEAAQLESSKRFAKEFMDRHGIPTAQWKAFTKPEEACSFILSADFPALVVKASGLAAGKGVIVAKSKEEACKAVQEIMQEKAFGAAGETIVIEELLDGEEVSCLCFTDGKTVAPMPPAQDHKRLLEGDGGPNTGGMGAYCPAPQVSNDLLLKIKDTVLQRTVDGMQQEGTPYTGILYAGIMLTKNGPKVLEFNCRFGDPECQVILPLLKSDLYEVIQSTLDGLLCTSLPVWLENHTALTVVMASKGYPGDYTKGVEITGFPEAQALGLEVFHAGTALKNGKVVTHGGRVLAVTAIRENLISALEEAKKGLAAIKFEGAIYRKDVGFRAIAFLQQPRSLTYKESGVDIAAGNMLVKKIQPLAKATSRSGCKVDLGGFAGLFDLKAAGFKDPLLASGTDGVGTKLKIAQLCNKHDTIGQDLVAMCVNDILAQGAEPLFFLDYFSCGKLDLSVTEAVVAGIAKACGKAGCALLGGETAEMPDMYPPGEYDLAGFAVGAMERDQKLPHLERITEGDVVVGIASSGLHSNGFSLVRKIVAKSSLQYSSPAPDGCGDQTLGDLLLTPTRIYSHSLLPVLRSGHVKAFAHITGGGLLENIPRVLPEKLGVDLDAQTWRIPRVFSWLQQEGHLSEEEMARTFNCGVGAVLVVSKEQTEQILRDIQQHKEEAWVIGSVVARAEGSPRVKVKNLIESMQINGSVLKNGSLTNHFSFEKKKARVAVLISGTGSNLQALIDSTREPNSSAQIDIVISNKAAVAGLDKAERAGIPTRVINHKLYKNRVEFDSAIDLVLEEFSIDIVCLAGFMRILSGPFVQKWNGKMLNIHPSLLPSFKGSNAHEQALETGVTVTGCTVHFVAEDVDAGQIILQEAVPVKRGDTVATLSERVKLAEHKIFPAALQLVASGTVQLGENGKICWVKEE

| Structure (SMILES) | IC50 [5] [nM] | relative binding affinity to FRα (in words) (FRα) | fold reduction of KB potency relative to IC50 of 7 ([5]; KB cells, IC50 9 nM vs 0.26 nM) | fold less potent than 7 as GARFTase inhibitor in KB cells (GARFTase) [fold] | IC50 [1] [nM] | increase of cell growth inhibition compared to 8 [2] [fold] | IC50 RFC PC43-10 [3] | IC50 ([3]; read-out: IC50 RFC PC43-10) [nM] | IC50 [4] [nM] | IC50 FRβ D4 [6] | IC50 [7] [nM] | relative binding affinity to FRβ (in words) (FRβ) | IC50 [6] [nM] | effect of AICA on inhibition of KB cell proliferation (KB cells; AICA 320 μM) | effect of adenosine on inhibition of KB cell proliferation (KB cells; adenosine 60 μM) | effect of thymidine on inhibition of KB cell proliferation (KB cells; thymidine 10 μM) |
| --- | --- | --- | --- | --- | --- | --- | --- | --- | --- | --- | --- | --- | --- | --- | --- | --- |
| Nc1nc2[nH]c(CCCc3ccc(C(=O)N[C@@H](CCC(=O)O)C(=O)O)s3)cc2c(=O)[nH]1 [Compound 7, (S)-2-({5-[3-(2-Amino-4-oxo-4,7-dihydro-3H-pyrrolo[2,3-d]pyrimidin-6-yl)-propyl]-thiophene-2-carbonyl}-amino)-pentanedioic Acid] | – | – | – | – | 0.31 | ~10 | modest inhibition | 101 | – | – | – | – | – | – | – | – |
| Nc1nc2[nH]c(CCCc3ccc(C(=O)N[C@@H](CC(=O)O)C(=O)O)s3)cc2c(=O)[nH]1 [Compound 10, (S)-2-({5-[3-(2-Amino-4-oxo-4,7-dihydro-3H-pyrrolo[2,3-d]pyrimidin-6-yl)-propyl]-thiophene-2-carbonyl}-amino)-butanedioic Acid] | > 1000 | bound avidly to FRα | – | – | – | – | – | – | > 1000 | substantially reduced activity | > 1000 | – | – | – | – | – |
| CCC[C@H](NC(=O)c1ccc(CCCc2cc3c(=O)[nH]c(N)nc3[nH]2)s1)C(=O)O [Compound 13, (S)-2-({5-[3-(2-Amino-4-oxo-4,7-dihydro-3H-pyrrolo[2,3-d]pyrimidin-6-yl)propyl]thiophene-2-carbonyl}-amino)-pentanoic Acid] | > 1000 | bound avidly to FRα | – | – | – | – | – | – | > 1000 | complete inactivity | > 1000 | somewhat reduced; also recorded: distinctly reduced binding affinities | > 1000 | – | – | – |

More lines, main results first:

| IC50 [5] [nM] | relative binding affinity to FRα (in words) (FRα) | fold reduction of KB potency relative to IC50 of 7 ([5]; KB cells, IC50 9 nM vs 0.26 nM) | fold less potent than 7 as GARFTase inhibitor in KB cells (GARFTase) [fold] | Structure (SMILES) | IC50 [1] [nM] | increase of cell growth inhibition compared to 8 [2] [fold] | IC50 RFC PC43-10 [3] | IC50 ([3]; read-out: IC50 RFC PC43-10) [nM] | IC50 [4] [nM] | IC50 FRβ D4 [6] | IC50 [7] [nM] | relative binding affinity to FRβ (in words) (FRβ) | IC50 [6] [nM] | effect of AICA on inhibition of KB cell proliferation (KB cells; AICA 320 μM) | effect of adenosine on inhibition of KB cell proliferation (KB cells; adenosine 60 μM) | effect of thymidine on inhibition of KB cell proliferation (KB cells; thymidine 10 μM) |
| --- | --- | --- | --- | --- | --- | --- | --- | --- | --- | --- | --- | --- | --- | --- | --- | --- |
| > 1000 | Substantially reduced | – | – | Nc1nc2[nH]c(CCCc3ccc(C(=O)O)s3)cc2c(=O)[nH]1 [Compound 9, 5-[3-(2-Amino-4-oxo-4,7-dihydro-3H-pyrrolo[2,3-d]pyrimidin-6-yl)-propyl]-thiophene-2-carboxylic Acid] | – | – | – | – | > 1000 | completely inactive | > 1000 | Substantially reduced; also recorded: undetectable binding | > 1000 | – | – | – |
| > 1000 | bound avidly to FRα | – | – | Nc1nc2[nH]c(CCCc3ccc(C(=O)NCCCC(=O)O)s3)cc2c(=O)[nH]1 [Compound 12, 4-({5-[3-(2-Amino-4-oxo-4,7-dihydro-3H-pyrrolo[2,3-d]pyrimidin-6-yl)propyl]thiophene-2-carbonyl}-amino)-butanoic Acid] | – | – | – | – | > 1000 | complete inactivity | > 1000 | somewhat reduced; also recorded: distinctly reduced binding affinities | > 1000 | – | – | – |
| – | – | approximately 35 fold | ~6 | Nc1nc2[nH]c(CCCc3ccc(C(=O)N[C@@H](CCCC(=O)O)C(=O)O)s3)cc2c(=O)[nH]1 [Compound 11, (S)-2-({5-[3-(2-Amino-4-oxo-4,7-dihydro-3H-pyrrolo[2,3-d]pyrimidin-6-yl)propyl]thiophene-2-carbonyl}-amino)-hexanedioic Acid] | – | – | – | – | > 1000 | – | > 1000 | somewhat reduced | – | abolished the inhibitory effects | abolished the inhibitory effects | had no effect |
